Assay [1] has as its target T1, Quinolone resistance protein NorA (Staphylococcus aureus, UniProt P0A0J7).
T1 sequence (P0A0J7 whole entry): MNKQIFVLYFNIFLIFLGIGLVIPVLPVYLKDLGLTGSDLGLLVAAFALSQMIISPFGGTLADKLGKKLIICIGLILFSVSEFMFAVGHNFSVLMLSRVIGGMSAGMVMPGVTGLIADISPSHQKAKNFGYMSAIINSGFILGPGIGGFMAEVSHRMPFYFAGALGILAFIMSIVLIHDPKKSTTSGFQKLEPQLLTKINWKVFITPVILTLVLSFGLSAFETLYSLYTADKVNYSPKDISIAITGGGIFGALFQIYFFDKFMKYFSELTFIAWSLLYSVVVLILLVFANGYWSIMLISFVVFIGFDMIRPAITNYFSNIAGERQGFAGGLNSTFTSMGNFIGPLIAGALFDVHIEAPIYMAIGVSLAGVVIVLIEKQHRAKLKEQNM
As to the kind of experiment: Inhibition of NorA in Staphylococcus aureus 1199B assessed as inhibition of ethidium bromide efflux dose response curve based fluorometric assay. In outline:
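Fluorometric EtBr efflux (loss of EtBr) from S. aureus SA-1199B (norA-overexpressing); dose-response curves built to assess activity at concentrations below the 50 μM screening level; duplicate experiments, result expressed as mean total efflux over a 5 min time course; IC50 derived from the curves.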

The subject of assay [2] is Staphylococcus aureus. Description: Antibacterial activity against Staphylococcus aureus 1199B norA++ and A116E GrlA mutation by M7-A7 CLSI microdilution method. In kind it is functional.
For assay [3], the target named is T2, Quinolone resistance protein NorA (Staphylococcus aureus) (UniProt P0A0J7).
T2 sequence (whole entry): T1 sequence (P0A0J7 whole entry)
Description: Inhibition of wild-type norA expressing Staphylococcus aureus 1199 assessed as reduction in ciprofloxacin MIC.

Assay [4] deals with Staphylococcus aureus. As to the kind of experiment: Antibacterial activity against NorA-expressing Staphylococcus aureus 1199B by M7-A7 CLSI microdilution method. The assay is classed as functional.
In assay [5] the test system is Staphylococcus aureus. As to the kind of experiment: Antibacterial activity against wild-type Staphylococcus aureus ATCC 25923 by M7-A7 CLSI microdilution method. The assay is classed as functional.
Assay [6] relates to Staphylococcus aureus. As to the kind of experiment: Antibacterial activity against Staphylococcus aureus K1902 bearing norA-deficient mutation by M7-A7 CLSI microdilution method. In kind it is functional.
Assay [7] deals with T2, Quinolone resistance protein NorA (Staphylococcus aureus). The settings on record: 1199B, 25 ug/mL.
Assay [8] has the same target. Description: Inhibition of NorA in Staphylococcus aureus 1199B assessed as inhibition of ethidium bromide efflux at 50 uM by fluorimetry. In outline:
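Fluorometric measurement of EtBr loss from norA-overexpressing SA-1199B, with compounds screened at 50 μM. Performed in duplicate; value is mean total efflux over a 5 min time course, expressed as percent inhibition.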

Assay [9] has as its system Staphylococcus aureus. Description: Antibacterial activity against Staphylococcus aureus K2378 bearing norA++ efficient mutation by M7-A7 CLSI microdilution method. The assay is classed as functional.
In assay [10] the test system is Staphylococcus aureus. As to the kind of experiment: Potentiation of ciprofloxacin-antibacterial activity against wild-type Staphylococcus aureus ATCC 25923 assessed as reduction in ciprofloxacin MIC by M7-A7 CLSI microdilution method. The assay is classed as functional, organism-based.
The subject of assay [11] is Staphylococcus aureus. Description: Antibacterial activity against wild-type norA expressing Staphylococcus aureus 1199 by M7-A7 CLSI microdilution method. The assay is classed as functional.
Assay [12] relates to Staphylococcus aureus. As to the kind of experiment: Potentiation of ciprofloxacin-antibacterial activity against Staphylococcus aureus K1902 bearing norA-deficient mutation assessed as reduction in ciprofloxacin MIC at >25 ug/mL by M7-A7 CLSI microdilution method. In kind it is functional.
Assay [13] concerns Staphylococcus aureus. Description: Potentiation of ciprofloxacin-antibacterial activity against Staphylococcus aureus K1902 bearing norA-deficient mutation assessed as reduction in ciprofloxacin MIC at 0.78 ug/mL by M7-A7 CLSI microdilution method. The assay is classed as functional.
The target in assay [14] is T2, Quinolone resistance protein NorA (Staphylococcus aureus). As to the kind of experiment: Inhibition of NorA in Staphylococcus aureus 1199B norA++ and A116E GrlA mutation assessed as reduction in ciprofloxacin MIC at >=12.5 ug/mL.
Assay [15] has the same target. Description: Inhibition of NorA in Staphylococcus aureus K2378 bearing norA++ efficient mutation assessed as reduction in ciprofloxacin MIC at 6.25 ug/mL.
For assay [16] the target is unchanged. As to the kind of experiment: Inhibition of NorA in Staphylococcus aureus 1199B norA++ and A116E GrlA mutation assessed as reduction in ciprofloxacin MIC at >12.5 ug/mL.
For assay [17] the target is unchanged. Description: Inhibition of NorA in Staphylococcus aureus K2378 bearing norA++ efficient mutation assessed as reduction in ciprofloxacin MIC at 3.13 ug/mL.
For assay [18] the target is unchanged. As to the kind of experiment: Inhibition of NorA in Staphylococcus aureus 1199B norA++ and A116E GrlA mutation assessed as reduction in ciprofloxacin MIC at 50 ug/mL.
Assay [19] shares this target. As to the kind of experiment: Inhibition of NorA in Staphylococcus aureus K2378 bearing norA++ efficient mutation assessed as reduction in ciprofloxacin MIC at 1.56 ug/mL.
The target is the same in assay [20]. As to the kind of experiment: Inhibition of NorA in Staphylococcus aureus 1199B norA++ and A116E GrlA mutation assessed as reduction in ciprofloxacin MIC at 100 ug/mL.
For assay [21] the target is unchanged. Description: Inhibition of NorA in Staphylococcus aureus K2378 bearing norA++ efficient mutation assessed as reduction in ciprofloxacin MIC at 12.5 ug/mL.

In brackets after ≈: the same amount, converted by molar mass. Activity calls are given as the source filed them. The calls are words filed in the database; no cut-off is given here. A value given as a limit tells only on which side of the number the result lay.

In the case of `Fc1ccc([C@@H]2CCNC[C@H]2COc2ccc3c(c2)OCO3)cc1` [PAROXETINE], the IC50 in assay [1] amounted to 7 µM. The minimal inhibitory concentration (MIC) against Staphylococcus aureus [2] is more than 100 µg/mL; with Staphylococcus aureus [4] it was more than 303 µM; against Staphylococcus aureus [5] it was more than 100 µg/mL; in the assay with Staphylococcus aureus [6], more than 100 µg/mL; in the assay on Staphylococcus aureus [9], 100 µg/mL (≈ 304 µM); against Staphylococcus aureus [11] it was more than 100 µg/mL. Besides, the inhibition entry in [3] and in assay [7] was “inactive” each time. For the same compound, the inhibition in assay [8] came out at 89.7%. Moreover, the result in the assay with Staphylococcus aureus [10] was inactive.
On to `Cn1c(-c2ccc(OCCN3CCOCC3)cc2)cc(=O)c2ccccc21`, for which, in assay [8], the inhibition amounted to 0%.
Still for that read-out and setting: with `CCCOc1ccc(-c2cc(=O)c3ccccc3n2C)cc1` the figure was 33.9%; with `CCCOc1ccc(-c2cc(=O)c3cc(OC)c(OC)cc3n2C)cc1`, 0%.
As to `CCCOc1ccc(-c2cc(OC)c3ccccc3n2)cc1`, the inhibition in assay [8] was 63.7%.
For `CCCOc1ccc(-c2cc(O)c3ccccc3n2)cc1`, the inhibition in assay [8] stood at 0%.
For `COC(=O)[C@H]1[C@H]2C[C@@H]3c4[nH]c5cc(OC)ccc5c4CCN3C[C@H]2C[C@@H](OC(=O)c2cc(OC)c(OC)c(OC)c2)[C@@H]1OC` [RESERPINE], the IC50 in assay [1] stood at 7 µM. Also, the minimal inhibitory concentration (MIC) was more than 100 µg/mL against Staphylococcus aureus [2]; more than 164 µM with Staphylococcus aureus [4]; more than 100 µg/mL in the assay on Staphylococcus aureus [5]; more than 100 µg/mL against Staphylococcus aureus [6]; more than 100 µg/mL in the assay on Staphylococcus aureus [9]; more than 100 µg/mL in the assay on Staphylococcus aureus [11]. The inhibition entry in assay [3] was “inactive”. The result in the assay with Staphylococcus aureus [10] was inactive.
Turning to `Cn1c(-c2ccc(O)cc2)cc(=O)c2ccccc21`, the inhibition in assay [8] came out at 0%.
On the same count and under the same terms, with `COc1cc2c(=O)cc(-c3ccc(O)cc3)n(C)c2cc1OC` the figure was 0%.
For the compound `COc1ccc(-c2cc(=O)c3ccccc3n2C)cc1`, the inhibition in [8] was found to be 0%.
On to `CCCOc1ccc(-c2cc(OCCN3CCCCC3)c3ccccc3n2)cc1`, for which the IC50 in assay [1] was 7 µM. For the same compound, the MIC with Staphylococcus aureus [2] was 100 µg/mL (≈ 256 µM); in the assay with Staphylococcus aureus [4], 256 µM (≈ 100 µg/mL); against Staphylococcus aureus [5], 100 µg/mL (≈ 256 µM); against Staphylococcus aureus [6], 50 µg/mL (≈ 128 µM); in the assay with Staphylococcus aureus [9], 50 µg/mL (≈ 128 µM); in the assay on Staphylococcus aureus [11], 100 µg/mL (≈ 256 µM). For the same compound, the inhibition result in [3] is “inactive”. In addition, the “fold change (FC)” value stood at 8 in the assay with Staphylococcus aureus [12], 4 in the assay on Staphylococcus aureus [13], 16 in assay [14] and 16 in assay [15]. Besides, the outcome in the assay with Staphylococcus aureus [10] was inactive.
For the compound `CCCOc1ccc(-c2cc(OCCN(CC)CC)c3ccccc3n2)cc1`, the IC50 in assay [1] was 7 µM. Further, the minimum inhibitory concentration (MIC) in the assay on Staphylococcus aureus [2] is more than 100 µg/mL; in the assay on Staphylococcus aureus [4], more than 241 µM; with Staphylococcus aureus [5], 100 µg/mL (≈ 264 µM); with Staphylococcus aureus [6], 50 µg/mL (≈ 132 µM); with Staphylococcus aureus [9], 50 µg/mL (≈ 132 µM); against Staphylococcus aureus [11], more than 100 µg/mL. In assay [3], the inhibition entry is “inactive”. Further, the fold change (FC) in assay [16] is 8; with Staphylococcus aureus [12], 8; in the assay with Staphylococcus aureus [13], 4; in [17], 16. The outcome with Staphylococcus aureus [10] was inactive.
`CCCOc1ccc(-c2cc(=O)c3ccccc3n2CCN2CCCCC2)cc1`: the minimum inhibitory concentration (MIC) with Staphylococcus aureus [2] was more than 100 µg/mL; against Staphylococcus aureus [4], more than 256 µM; with Staphylococcus aureus [5], more than 100 µg/mL; against Staphylococcus aureus [6], more than 100 µg/mL; in the assay on Staphylococcus aureus [9], more than 100 µg/mL; against Staphylococcus aureus [11], more than 100 µg/mL. Besides, the inhibition result in assay [3] and in assay [18] was “inactive” throughout. In addition, the fold change (FC) in assay [19] came to 4. For the same compound, the outcome with Staphylococcus aureus [10] was inactive.
Turning to `CCN(CC)CCOc1cc(-c2ccc(OCCN3CCCCC3)cc2)nc2ccccc12`, the MIC in the assay with Staphylococcus aureus [2] is more than 100 µg/mL; with Staphylococcus aureus [4] it was more than 223 µM; in the assay on Staphylococcus aureus [5], 100 µg/mL (≈ 223 µM); against Staphylococcus aureus [6], 100 µg/mL (≈ 223 µM); with Staphylococcus aureus [9], 100 µg/mL (≈ 223 µM); with Staphylococcus aureus [11], more than 100 µg/mL. Moreover, the inhibition result in assay [3] and in [20] was “inactive” in each case. For the same compound, the outcome in the assay on Staphylococcus aureus [10] was inactive. The fold change (FC) in assay [21] stood at 4.
Regarding `Cn1c(-c2ccccc2)cc(=O)c2cc(O)c(O)cc21`, the inhibition in [8] came to 0%.
Take `Cn1c(-c2ccc(O)cc2)cc(=O)c2cc(O)c(O)cc21`: the inhibition in assay [8] was 0%.

The record behind these values is ChEMBL document CHEMBL1811797, “Evolution from a natural flavones nucleus to obtain 2-(4-Propoxyphenyl)quinoline derivatives as potent inhibitors of the S. aureus NorA efflux pump” (J Med Chem, 2011).
